Laboratory results published in ChEMBL document CHEMBL1145884, “Synthesis and biological activity of novel 1beta-methylcarbapenems with oxyiminopyrrolidinylamide moiety” (2003).

Tests used:
[1] = test system: Klebsiella aerogenes; assay: Antibacterial activity against Klebsiella aerogenes 1522E; type: functional
Procedure, shortened: (§1)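 MIC was determined by agar dilution on Mueller–Hinton medium.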

[2] = test system: Staphylococcus aureus; assay: Antibacterial activity against Staphylococcus aureus 503; type: functional
[3] = test system: Escherichia coli; assay: Antibacterial activity against Escherichia coli 078; type: functional; procedure, shortened: as §1
[4] = test system: Pseudomonas aeruginosa; assay: Antibacterial activity against Pseudomonas aeruginosa 9027; type: functional; procedure, shortened: as §1
[5] = Compound was evaluated for its relative half life of hydrolysis to meropenem by partially purified porcine renal dihydropeptidase-I (DHP-I); type: functional; details: Sus scrofa
[6] = test system: Pseudomonas aeruginosa; assay: Antibacterial activity against Pseudomonas aeruginosa 1592E
[7] = test system: Staphylococcus aureus; assay: Antibacterial activity against Staphylococcus aureus 285; type: functional
[8] = test system: Escherichia coli; assay: Antibacterial activity against Escherichia coli 1507E; type: functional; procedure, shortened: as §1
[9] = test system: Staphylococcus aureus; assay: Antibacterial activity against Staphylococcus aureus SG 511; type: functional
[10] = test system: Pseudomonas aeruginosa; assay: Antibacterial activity against Pseudomonas aeruginosa 1771M; type: functional; procedure, shortened: as §1
[11] = test system: Streptococcus pyogenes; assay: Antibacterial activity against Streptococcus pyogenes 308A; type: functional
[12] = test system: Enterobacter cloacae; assay: Antibacterial activity against Enterobacter cloacae 1321E; type: functional; procedure, shortened: as §1
[13] = test system: Salmonella typhimurium; assay: Antibacterial activity against Salmonella Typhimurium; type: functional, Salmonella enterica subsp. enterica serovar Typhimurium; details: Salmonella enterica; procedure, shortened: as §1
[14] = test system: Escherichia coli; assay: Compound was evaluated for its antibacterial activity against Escherichia coli 0157:H7; type: functional
[15] = test system: Klebsiella pneumoniae; assay: Compound was evaluated for its antibacterial activity against Klebsiella pneumoniae 1 ESBL; type: functional
[16] = test system: Shigella sonnei; assay: Compound was evaluated for its antibacterial activity against Shigella sonnei ATCC 9290; type: functional
[17] = test system: Escherichia coli; assay: Compound was evaluated for its antibacterial activity against Escherichia coli CCARM 1113 MDR; type: functional
[18] = test system: Escherichia coli; assay: Compound was evaluated for its antibacterial activity against Escherichia coli CCARM 1115 MDR; type: functional
[19] = test system: Escherichia coli; assay: Compound was evaluated for its antibacterial activity against Escherichia coli CCARM 1111 MDR; type: functional
[20] = test system: Klebsiella pneumoniae; assay: Compound was evaluated for its antibacterial activity against Klebsiella pneumoniae
[21] = test system: Salmonella typhimurium; assay: Compound was evaluated for its antibacterial activity against Salmonella Typhimurium; type: functional, Salmonella enterica subsp. enterica serovar Typhimurium; details: Salmonella enterica
[22] = test system: Escherichia coli; assay: Compound was evaluated for its antibacterial activity against Escherichia coli DC 2; type: functional
[23] = test system: Escherichia coli; assay: Compound was evaluated for its antibacterial activity against Escherichia coli CCARM 1117 MDR; type: functional
[24] = test system: Klebsiella oxytoca; assay: Compound was evaluated for its antibacterial activity against Klebsiella oxytoca 1082E; type: functional
[25] = test system: Klebsiella pneumoniae; assay: Compound was evaluated for its antibacterial activity against Klebsiella pneumoniae 4 ESBL; type: functional
[26] = test system: Pseudomonas aeruginosa; assay: Compound was evaluated for its antibacterial activity against Pseudomonas aeruginosa 3 MDR; type: functional
[27] = test system: Pseudomonas aeruginosa; assay: Compound was evaluated for its antibacterial activity against Pseudomonas aeruginosa 1 MDR; type: functional
[28] = test system: Enterobacter cloacae; assay: Compound was evaluated for its antibacterial activity against Enterobacter cloacae P99; type: functional
[29] = test system: Escherichia coli; assay: Compound was evaluated for its antibacterial activity against Escherichia coli CCARM 1114 MDR; type: functional
[30] = test system: Salmonella typhimurium; assay: Compound was evaluated for its antibacterial activity against Salmonella Typhimurium 2; type: functional, Salmonella enterica subsp. enterica serovar Typhimurium; details: Salmonella enterica
[31] = test system: Klebsiella pneumoniae; assay: Compound was evaluated for its antibacterial activity against Klebsiella pneumoniae 5 ESBL; type: functional
[32] = test system: Escherichia coli; assay: Compound was evaluated for its antibacterial activity against Escherichia coli DC 0; type: functional
[33] = test system: Pseudomonas aeruginosa; assay: Compound was evaluated for its antibacterial activity against Pseudomonas aeruginosa 2 MDR; type: functional
[34] = test system: Escherichia coli; assay: Compound was evaluated for its antibacterial activity against Escherichia coli CCARM 1109 MDR; type: functional
[35] = test system: Klebsiella pneumoniae; assay: Compound was evaluated for its antibacterial activity against Klebsiella pneumoniae 10 ESBL; type: functional
[36] = test system: Klebsiella pneumoniae; assay: Compound was evaluated for its antibacterial activity against Klebsiella pneumoniae; remark: listed apart in the source
[37] = test system: Pseudomonas aeruginosa; assay: Compound was evaluated for its antibacterial activity against Pseudomonas aeruginosa ATCC 27853; type: functional
[38] = test system: Klebsiella pneumoniae; assay: Compound was evaluated for its antibacterial activity against Klebsiella pneumoniae 9 ESBL; type: functional
[39] = test system: Klebsiella pneumoniae; assay: Compound was evaluated for its antibacterial activity against Klebsiella pneumoniae 3 ESBL; type: functional
[40] = test system: Escherichia coli; assay: Compound was evaluated for its antibacterial activity against Escherichia coli CCARM 1110 MDR; type: functional
[41] = test system: Escherichia coli; assay: Compound was evaluated for its antibacterial activity against Escherichia coli CCARM 1108 MDR; type: functional
[42] = test system: Salmonella typhimurium; assay: Compound was evaluated for its antibacterial activity against Salmonella Typhimurium 1; type: functional, Salmonella enterica subsp. enterica serovar Typhimurium; details: Salmonella enterica
[43] = test system: Escherichia coli; assay: Compound was evaluated for its antibacterial activity against Escherichia coli TEM; type: functional
[44] = test system: Salmonella enteritidis; assay: Compound was evaluated for its antibacterial activity against […] enteritidis 2; type: functional, Salmonella enterica subsp. enterica serovar Enteritidis; details: Salmonella enterica
[45] = test system: Shigella flexneri; assay: Compound was evaluated for its antibacterial activity against Shigella flexneri ATCC 9199; type: functional
[46] = test system: Klebsiella pneumoniae; assay: Compound was evaluated for its antibacterial activity against Klebsiella pneumoniae 6 ESBL; type: functional
[47] = test system: Klebsiella pneumoniae; assay: Compound was evaluated for its antibacterial activity against Klebsiella pneumoniae 2 ESBL; type: functional
[48] = test system: Escherichia coli; assay: Compound was evaluated for its antibacterial activity against Escherichia coli ATCC 25922; type: functional
[49] = test system: Escherichia coli; assay: Compound was evaluated for its antibacterial activity against Escherichia coli CCARM 1112 MDR; type: functional
[50] = test system: Salmonella enteritidis; assay: Compound was evaluated for its antibacterial activity against […] enteritidis 3; type: functional, Salmonella enterica subsp. enterica serovar Enteritidis; details: Salmonella enterica
[51] = test system: Escherichia coli; assay: Compound was evaluated for its antibacterial activity against Escherichia coli CCARM 1116 MDR; type: functional
[52] = test system: Salmonella enteritidis; assay: Compound was evaluated for its antibacterial activity against […] enteritidis; type: functional, Salmonella enterica subsp. enterica serovar Enteritidis; details: Salmonella enterica
[53] = test system: Salmonella enteritidis; assay: Compound was evaluated for its antibacterial activity against […] enteritidis 1; type: functional, Salmonella enterica subsp. enterica serovar Enteritidis; details: Salmonella enterica

C[C@@H](O)[C@H]1C(=O)N2C(C(=O)O)=C(SCCNC=N)C[C@H]12 [IMIPENEM ANHYDROUS]
0.013 µg/mL: MIC [2]
0.17: relative t1/2 (DHP-I hydrolysis vs meropenem) [5]
0.195 µg/mL: MIC [3] | MIC [8] | MIC [10] | MIC [12]
0.025 µg/mL: MIC [7] | MIC [9]
0.391 µg/mL: MIC [1]
0.781 µg/mL: MIC [4] | MIC [6] | MIC [13]
0.007 µg/mL: MIC [11]

C[C@@H](O)[C@H]1C(=O)N2C(C(=O)O)=C(S[C@@H]3CN[C@H](C(=O)N(C)C)C3)[C@H](C)[C@H]12 [MEROPENEM]
0.049 µg/mL: MIC [1] | MIC [10] | MIC [13]
1 µg/mL: MIC [27]
0.016 µg/mL: MIC [18] | MIC [19] | MIC [25] | MIC [30] | MIC [31] | MIC [35] | MIC [40] | MIC [43] | MIC [44] | MIC [48] | MIC [49] | MIC [52] | MIC [53]
8 µg/mL: MIC [26] | MIC [33]
0.06 µg/mL: MIC [20] | MIC [24] | MIC [36] | MIC [39]
1: relative t1/2 (DHP-I hydrolysis vs meropenem) [5]
0.195 µg/mL: MIC [4] | MIC [6] | MIC [7] | MIC [9]
0.098 µg/mL: MIC [2]
0.5 µg/mL: MIC [37]
0.025 µg/mL: MIC [3] | MIC [8] | MIC [12]
0.013 µg/mL: MIC [11]
0.03 µg/mL: MIC [14] | MIC [15] | MIC [16] | MIC [17] | MIC [21] | MIC [22] | MIC [23] | MIC [28] | MIC [29] | MIC [32] | MIC [34] | MIC [38] | MIC [41] | MIC [42] | MIC [45] | MIC [46] | MIC [47] | MIC [50] | MIC [51]
